# Activity calls are given as the source filed them. The rule behind the calls is not given here.
# Legend:
# Dipeptidyl peptidase 4 = Dipeptidyl peptidase 4 (Homo sapiens, UniProt P27487); test: Inhibition of DPP4 in human Caco-2 cells using AP-AFC as substrate preincubated with enzyme for 10 mins followed by substrate addition and measured after 10 mins by fluorescence based analysis; type: cell-based
# Dipeptidyl peptidase 8 = Dipeptidyl peptidase 8 (Homo sapiens, UniProt Q6V1X1); test: Inhibition of DPP8 (unknown origin)
# Dipeptidyl peptidase 9 = Dipeptidyl peptidase 9 (Homo sapiens, UniProt Q86TI2); test: Inhibition of DPP9 (unknown origin)
# HepG2 = test: Cytotoxicity against human HepG2 cells assessed as reduction in cell viability at 1 to 100 uM measured after 48 hrs by MTT assay; type: cell-based; details: hepg2, 48 h, dose 1-100 µM
# In short: (§1)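 HepG2 cells were exposed to compound at a range of concentrations for 48 h. Viability was measured by MTT assay. Mean ± SD, n = 3.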
# [1] = Cytotoxicity against human HepG2 cells assessed as cell viability at 100 uM measured after 48 hrs by MTT assay; type: cell-based; details: read-out: Activity; in short: as §1
# Mus musculus [2] = test: Anti-Hyperglycemic activity in high fat diet-fed/streptozotocin-induced type 2 diabetic mellitus C57BL/6 mouse model assessed as blood glucose level at 1 mg/kg, ip administered 30 mins prior to glucose challenge and measured after 0.5 hrs by IPGTT (reference value: 12.7 +/- 0.7 mM); type: functional; details: time 60 min
# In short: (§2)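 Male C57BL/6 mice made type 2 diabetic by high-fat diet plus streptozotocin. Each received a single intraperitoneal dose (1, 5 or 10 mg/kg) 30 min before an intraperitoneal glucose challenge. Blood glucose was read at 0, 0.5, 1, 1.5 and 2 h. Results are mean ± SD, n = 4.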
# Mus musculus [3] = test: Anti-Hyperglycemic activity in high fat diet-fed/streptozotocin-induced type 2 diabetic mellitus C57BL/6 mouse model assessed as blood glucose level at 1 mg/kg, ip administered 30 mins prior to glucose challenge and measured after 1 hr by IPGTT (reference value: 12.7 +/- 0.7 mM); type: functional; details: time 90 min, 1.5 h; in short: as §2
# Mus musculus [4] = test: Anti-Hyperglycemic activity in high fat diet-fed/streptozotocin-induced type 2 diabetic mellitus C57BL/6 mouse model assessed as blood glucose level at 1 mg/kg, ip administered 30 mins prior to glucose challenge and measured after 1.5 hrs by IPGTT (reference value: 12.7 +/- 0.7 mM); type: functional; details: time 120 min, 2 h; in short: as §2
# Mus musculus [5] = test: Anti-Hyperglycemic activity in high fat diet-fed/streptozotocin-induced type 2 diabetic mellitus C57BL/6 mouse model assessed as blood glucose level at 1 mg/kg, ip administered 30 mins prior to glucose challenge and measured after 2 hrs by IPGTT (reference value: 12.7 +/- 0.7 mM); type: functional; details: time 150 min, 2.5 h; in short: as §2
# Mus musculus [6] = test: Anti-Hyperglycemic activity in high fat diet-fed/streptozotocin-induced type 2 diabetic mellitus C57BL/6 mouse model assessed as blood glucose level at 5 mg/kg, ip administered 30 mins prior to glucose challenge and measured after 0.5 hrs by IPGTT (reference value: 13.4 +/- 1.1 mM); type: functional; details: time 60 min, 1 h; in short: as §2
# Mus musculus [7] = test: Anti-Hyperglycemic activity in high fat diet-fed/streptozotocin-induced type 2 diabetic mellitus C57BL/6 mouse model assessed as blood glucose level at 5 mg/kg, ip administered 30 mins prior to glucose challenge and measured after 1 hr by IPGTT (reference value: 13.4 +/- 1.1 mM); type: functional; details: time 90 min, 1.5 h; in short: as §2
# Mus musculus [8] = test: Anti-Hyperglycemic activity in high fat diet-fed/streptozotocin-induced type 2 diabetic mellitus C57BL/6 mouse model assessed as blood glucose level at 5 mg/kg, ip administered 30 mins prior to glucose challenge and measured after 1.5 hrs by IPGTT (reference value: 13.4 +/- 1.1 mM); type: functional; details: time 120 min, 2 h; in short: as §2
# Mus musculus [9] = test: Anti-Hyperglycemic activity in high fat diet-fed/streptozotocin-induced type 2 diabetic mellitus C57BL/6 mouse model assessed as blood glucose level at 5 mg/kg, ip administered 30 mins prior to glucose challenge and measured after 2 hrs by IPGTT (reference value: 13.4 +/- 1.1 mM); type: functional; details: time 150 min, 2.5 h; in short: as §2
# Mus musculus [10] = test: Anti-Hyperglycemic activity in high fat diet-fed/streptozotocin-induced type 2 diabetic mellitus C57BL/6 mouse model assessed as blood glucose level at 10 mg/kg, ip administered 30 mins prior to glucose challenge and measured after 0.5 hrs by IPGTT (reference value: 12.3 to 15.3 mM); type: functional; details: time 60 min, 1 h; in short: as §2
# Mus musculus [11] = test: Anti-Hyperglycemic activity in high fat diet-fed/streptozotocin-induced type 2 diabetic mellitus C57BL/6 mouse model assessed as blood glucose level at 10 mg/kg, ip administered 30 mins prior to glucose challenge and measured after 1 hrs by IPGTT (reference value: 12.3 to 15.3 mM); type: functional; details: time 90 min, 1.5 h; in short: as §2
# Mus musculus [12] = test: Anti-Hyperglycemic activity in high fat diet-fed/streptozotocin-induced type 2 diabetic mellitus C57BL/6 mouse model assessed as blood glucose level at 10 mg/kg, ip administered 30 mins prior to glucose challenge and measured after 1.5 hrs by IPGTT (reference value: 12.3 to 15.3 mM); type: functional; details: time 120 min, 2 h; in short: as §2
# Mus musculus [13] = test: Anti-Hyperglycemic activity in high fat diet-fed/streptozotocin-induced type 2 diabetic mellitus C57BL/6 mouse model assessed as blood glucose level at 10 mg/kg, ip administered 30 mins prior to glucose challenge and measured after 2 hrs by IPGTT (reference value: 12.3 to 15.3 mM); type: functional; details: time 150 min, 2.5 h; in short: as §2
# Mus musculus [14] = test: Anti-Hyperglycemic activity in high fat diet-fed/streptozotocin-induced type 2 diabetic mellitus C57BL/6 mouse model assessed as blood glucose level at 10 mg/kg, po administered 30 mins prior to glucose challenge and measured after 30 mins by OGTT (reference value: 15.8 +/-4.5 mM); type: functional; details: time 60 min, 1 h
# Mus musculus [15] = test: Anti-Hyperglycemic activity in high fat diet-fed/streptozotocin-induced type 2 diabetic mellitus C57BL/6 mouse model assessed as blood glucose level at 10 mg/kg, po administered 30 mins prior to glucose challenge and measured after 60 mins by OGTT (reference value: 15.8 +/-4.5 mM); type: functional; details: time 90 min, 1.5 h
# Mus musculus [16] = test: Anti-Hyperglycemic activity in high fat diet-fed/streptozotocin-induced type 2 diabetic mellitus C57BL/6 mouse model assessed as blood glucose level at 10 mg/kg, po administered 30 mins prior to glucose challenge and measured after 90 mins by OGTT (reference value: 15.8 +/-4.5 mM); type: functional; details: time 120 min, 2 h
# Mus musculus [17] = test: Anti-Hyperglycemic activity in high fat diet-fed/streptozotocin-induced type 2 diabetic mellitus C57BL/6 mouse model assessed as blood glucose level at 10 mg/kg, po administered 30 mins prior to glucose challenge and measured after 120 mins by OGTT (reference value: 15.8 +/-4.5 mM); type: functional; details: time 150 min, 2.5 h
# Mus musculus [18] = test: Anti-Hyperglycemic activity in high fat diet-fed/streptozotocin-induced type 2 diabetic mellitus C57BL/6 mouse model assessed as reduction in AUC(0 to 120 mins) of blood glucose level at 1 mg/kg, ip administered 30 mins prior to glucose challenge and measured after 120 mins by IGTT; type: functional; details: C57BL/6, ip, 2.5 h, time 150 min
# In short: (§3)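 Glucose tolerance tests (intraperitoneal or oral) in HFD/STZ type 2 diabetic male C57BL/6 mice. Glucose AUC was calculated over 0–120 min. Percent reduction came from AUC normalised to saline-challenged controls. Mean ± SD, n = 4. Statistics: one-way ANOVA with LSD post-test.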
# Mus musculus [19] = test: Anti-Hyperglycemic activity in high fat diet-fed/streptozotocin-induced type 2 diabetic mellitus C57BL/6 mouse model assessed as reduction in AUC(0 to 120 mins) of blood glucose level at 5 mg/kg, ip administered 30 mins prior to glucose challenge and measured after 120 mins by IGTT; type: functional; details: C57BL/6, ip, 2.5 h, time 150 min; in short: as §3
# Mus musculus [20] = test: Anti-Hyperglycemic activity in high fat diet-fed/streptozotocin-induced type 2 diabetic mellitus C57BL/6 mouse model assessed as reduction in AUC(0 to 120 mins) of blood glucose level at 10 mg/kg, ip administered 30 mins prior to glucose challenge and measured after 120 mins by IGTT; type: functional; details: C57BL/6, ip, 2.5 h, time 150 min; in short: as §3
# Mus musculus [21] = test: Anti-Hyperglycemic activity in high fat diet-fed/streptozotocin-induced type 2 diabetic mellitus C57BL/6 mouse model assessed as reduction in AUC(0 to 120 mins) of blood glucose level at 10 mg/kg, po administered 30 mins prior to glucose challenge and measured after 120 mins by OGTT; type: functional; details: C57BL/6, po, 2.5 h, time 150 min; in short: as §3
# Mus musculus [22] = test: Anti-Hyperglycemic activity in high fat diet-fed/streptozotocin-induced type 2 diabetic mellitus C57BL/6 mouse model assessed as reduction in blood glucose level at 10 mg/kg/day for 14 days and measured on day 14; type: functional; details: C57BL/6, 336 h, time 14 day
# In short: (§4)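 HFD/STZ-induced type 2 diabetic male C57BL/6 mice were dosed at 10 mg/kg/day for 14 days. Plasma glucose was tracked over the treatment period and compared with diabetic controls. Mean ± SD of 4 mice. Statistics: one-way ANOVA with LSD post-test.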
# Mus musculus [23] = test: Anti-Hyperglycemic activity in high fat diet-fed/streptozotocin-induced type 2 diabetic mellitus C57BL/6 mouse model assessed as reduction in blood glucose level at 10 mg/kg/day for 14 days and measured on day 5; type: functional, organism-based; details: time 5.0 day; in short: as §4
# Chain of Dipeptidyl peptidase 9 (Q86TI2 whole entry): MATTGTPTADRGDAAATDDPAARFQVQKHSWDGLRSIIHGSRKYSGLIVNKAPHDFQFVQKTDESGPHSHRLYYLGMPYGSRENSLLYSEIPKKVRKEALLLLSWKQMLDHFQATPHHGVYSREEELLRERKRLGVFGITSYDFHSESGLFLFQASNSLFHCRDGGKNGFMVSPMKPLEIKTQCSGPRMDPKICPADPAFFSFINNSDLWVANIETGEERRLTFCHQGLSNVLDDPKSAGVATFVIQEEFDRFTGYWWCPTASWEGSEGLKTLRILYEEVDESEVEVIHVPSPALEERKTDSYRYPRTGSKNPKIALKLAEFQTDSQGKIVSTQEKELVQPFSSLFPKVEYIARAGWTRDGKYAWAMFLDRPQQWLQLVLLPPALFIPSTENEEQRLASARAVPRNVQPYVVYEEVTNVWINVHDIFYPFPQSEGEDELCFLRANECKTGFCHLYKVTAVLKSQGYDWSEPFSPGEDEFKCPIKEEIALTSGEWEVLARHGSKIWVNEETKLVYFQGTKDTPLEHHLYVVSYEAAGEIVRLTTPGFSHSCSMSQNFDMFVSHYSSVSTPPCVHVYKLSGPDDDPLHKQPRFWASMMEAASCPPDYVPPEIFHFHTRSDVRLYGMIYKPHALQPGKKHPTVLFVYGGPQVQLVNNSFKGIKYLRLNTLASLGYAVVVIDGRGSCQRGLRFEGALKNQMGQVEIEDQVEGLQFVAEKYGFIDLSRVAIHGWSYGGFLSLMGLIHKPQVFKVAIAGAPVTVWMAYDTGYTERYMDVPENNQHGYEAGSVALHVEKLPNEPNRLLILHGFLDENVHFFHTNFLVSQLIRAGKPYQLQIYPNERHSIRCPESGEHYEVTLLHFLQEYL
# Chain of Dipeptidyl peptidase 8 (Q6V1X1 whole entry): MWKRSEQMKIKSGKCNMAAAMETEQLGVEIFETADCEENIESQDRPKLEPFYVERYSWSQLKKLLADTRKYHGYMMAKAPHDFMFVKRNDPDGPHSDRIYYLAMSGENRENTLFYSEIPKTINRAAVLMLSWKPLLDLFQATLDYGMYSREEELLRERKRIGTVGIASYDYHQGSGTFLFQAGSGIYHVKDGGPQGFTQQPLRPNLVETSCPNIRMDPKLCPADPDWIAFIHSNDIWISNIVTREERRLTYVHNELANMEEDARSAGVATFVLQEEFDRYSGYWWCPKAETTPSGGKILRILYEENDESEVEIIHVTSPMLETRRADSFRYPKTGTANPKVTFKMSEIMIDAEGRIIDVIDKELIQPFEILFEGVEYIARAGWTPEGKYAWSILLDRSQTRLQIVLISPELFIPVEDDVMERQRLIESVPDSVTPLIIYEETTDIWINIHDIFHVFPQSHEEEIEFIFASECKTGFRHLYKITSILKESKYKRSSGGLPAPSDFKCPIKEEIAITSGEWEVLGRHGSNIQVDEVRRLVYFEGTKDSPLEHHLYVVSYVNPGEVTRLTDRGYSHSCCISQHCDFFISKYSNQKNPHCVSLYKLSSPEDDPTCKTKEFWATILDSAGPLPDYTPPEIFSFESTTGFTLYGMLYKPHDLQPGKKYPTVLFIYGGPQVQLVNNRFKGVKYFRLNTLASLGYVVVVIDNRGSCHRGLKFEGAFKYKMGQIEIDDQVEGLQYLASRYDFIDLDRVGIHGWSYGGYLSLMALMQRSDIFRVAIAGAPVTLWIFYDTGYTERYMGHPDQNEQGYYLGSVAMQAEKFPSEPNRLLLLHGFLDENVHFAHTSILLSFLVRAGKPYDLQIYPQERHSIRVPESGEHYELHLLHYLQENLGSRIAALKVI
# Chain of Dipeptidyl peptidase 4 (P27487 whole entry): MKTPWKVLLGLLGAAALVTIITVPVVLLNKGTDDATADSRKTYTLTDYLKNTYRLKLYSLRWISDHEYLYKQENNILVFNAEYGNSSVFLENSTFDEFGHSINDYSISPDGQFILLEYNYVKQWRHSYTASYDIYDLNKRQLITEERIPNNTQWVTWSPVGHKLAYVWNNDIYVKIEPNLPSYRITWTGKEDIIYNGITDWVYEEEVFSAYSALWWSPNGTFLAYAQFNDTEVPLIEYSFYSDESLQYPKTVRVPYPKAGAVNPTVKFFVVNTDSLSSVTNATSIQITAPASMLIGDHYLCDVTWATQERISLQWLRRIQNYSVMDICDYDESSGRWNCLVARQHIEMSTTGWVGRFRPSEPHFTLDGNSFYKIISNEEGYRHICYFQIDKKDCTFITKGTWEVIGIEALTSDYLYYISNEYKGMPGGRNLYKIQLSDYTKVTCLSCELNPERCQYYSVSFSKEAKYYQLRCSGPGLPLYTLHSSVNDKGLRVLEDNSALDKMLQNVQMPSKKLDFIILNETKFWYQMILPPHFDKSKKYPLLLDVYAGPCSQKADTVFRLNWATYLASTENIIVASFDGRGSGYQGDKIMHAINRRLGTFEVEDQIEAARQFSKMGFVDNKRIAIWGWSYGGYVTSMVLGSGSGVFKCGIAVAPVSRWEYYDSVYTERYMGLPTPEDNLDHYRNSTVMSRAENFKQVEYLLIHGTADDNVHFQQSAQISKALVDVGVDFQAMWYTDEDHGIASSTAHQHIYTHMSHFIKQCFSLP
compound,measurement,setting,value
CN(c1ccccc1)c1cc(N2CCC[C@@H](N)C2)nc2ccnn12,IC50,Dipeptidyl peptidase 4,> 100 µM
CC(C)(C)Nc1cc(NC(C)(C)C)n2nccc2n1,IC50,Dipeptidyl peptidase 4,> 100 µM
N[C@@H]1CCCN(c2cc(NCCc3ccc(Cl)cc3Cl)n3nccc3n2)C1,IC50,Dipeptidyl peptidase 8,> 100 µM
same,IC50,Dipeptidyl peptidase 9,> 100 µM
Cc1ccnc(Nc2cc(N3CCC[C@@H](N)C3)nc3ccnn23)c1,IC50,Dipeptidyl peptidase 8,> 100 µM
same,IC50,Dipeptidyl peptidase 9,> 100 µM
Cc1ccc(Nc2cc(N3CCNCC3)nc3ccnn23)c(C)c1,IC50,Dipeptidyl peptidase 8,> 100 µM
same,IC50,Dipeptidyl peptidase 9,> 100 µM
Cc1ccc(Nc2cc(N3CCC[C@@H](N)C3)nc3ccnn23)c(C)c1,IC50,Dipeptidyl peptidase 8,> 100 µM
same,IC50,Dipeptidyl peptidase 9,> 100 µM
Cc1ccnc(Nc2cc(N3CCNCC3)nc3ccnn23)c1,IC50,Dipeptidyl peptidase 8,> 100 µM
same,IC50,Dipeptidyl peptidase 9,> 100 µM
Fc1ccc(CNc2cc(N3CCNCC3)nc3ccnn23)c(F)c1,IC50,Dipeptidyl peptidase 8,> 50 µM
same,IC50,Dipeptidyl peptidase 9,> 50 µM
same,Activity,HepG2,Non-Toxic
same,"viability at 48 h, 100 µM",[1],90%
same,Activity,Mus musculus [2],25.7 mM
same,Activity,Mus musculus [3],18.6 mM
same,Activity,Mus musculus [4],17.9 mM
same,Activity,Mus musculus [5],14.8 mM
same,Activity,Mus musculus [6],23.4 mM
same,Activity,Mus musculus [7],18.5 mM
same,Activity,Mus musculus [8],17.4 mM
same,Activity,Mus musculus [9],15.1 mM
same,Activity,Mus musculus [10],16.2 mM
same,Activity,Mus musculus [11],14.4 mM
same,Activity,Mus musculus [12],13 mM
same,Activity,Mus musculus [13],10.9 mM
same,Activity,Mus musculus [14],26.7 mM
same,Activity,Mus musculus [15],19.1 mM
same,Activity,Mus musculus [16],18.5 mM
same,Activity,Mus musculus [17],15.6 mM
same,inhibition in vivo at 1 mg/kg,Mus musculus [18],26%
same,inhibition in vivo at 5 mg/kg,Mus musculus [19],28%
same,inhibition in vivo at 10 mg/kg,Mus musculus [20],47%
same,inhibition in vivo at 10 mg/kg,Mus musculus [21],22%
same,inhibition in vivo at 10 mg/kg/day,Mus musculus [22],46%
same,Activity,Mus musculus [23],inactive
N[C@@H]1CCCN(c2cc(Nc3ccccc3Cl)n3nccc3n2)C1,IC50,Dipeptidyl peptidase 8,> 100 µM
same,IC50,Dipeptidyl peptidase 9,> 100 µM
Fc1ccc(Nc2cc(N3CCNCC3)nc3ccnn23)c(F)c1,IC50,Dipeptidyl peptidase 8,> 100 µM
same,IC50,Dipeptidyl peptidase 9,> 100 µM
